Assay results from ChEMBL document CHEMBL4011643, “Triaryl Benzimidazoles as a New Class of Antibacterial Agents against Resistant Pathogenic Microorganisms” (J Med Chem, 2017).
Values after ≈ are worked out from the molar mass of the structure shown. Active and inactive are the calls of the source.

Assays:
Klebsiella pneumoniae [1] = assay: Antibacterial activity against Klebsiella pneumoniae NCTC 13368 after 20 hrs in the presence of Pa-beta-N and magnesium ions by broth microdilution method; type: functional; details: NCTC 13368, 20 h
In short: (§1)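 Broth microdilution in Tryptic Soy Broth, done in triplicate. Growth was read as OD600 after 20 h. MIC is the lowest drug concentration giving OD600 below 0.1.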

Klebsiella pneumoniae [2] = assay: Antibacterial activity against Klebsiella pneumoniae NCTC 13368 after 20 hrs by broth microdilution method; type: functional; details: NCTC 13368, 20 h; in short: as §1
Klebsiella pneumoniae [3] = assay: Antibacterial activity against Klebsiella pneumoniae M6 after 20 hrs in the presence of PMBN by broth microdilution method; type: functional; details: M6, 20 h; in short: as §1
[4] = Cytotoxicity against human HeLa cells assessed as cell viability at 25 uM after 24 hrs by MTT assay; type: cell-based; details: read-out: Activity
In short: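 HeLa cells, 10000 per well, were grown at 37 °C in 5% CO2 and allowed to settle for 24 h. Compound was then added in triplicate for 24 h of continuous exposure. Viability was read by MTT colorimetry, with absorbance at 570 nm.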

[5] = Stabilization of FAM/TAMRA-labeled AT-rich DNA duplex (unknown origin) assessed as change in melting temperature at 1 uM by FRET-based assay
In short: (§2)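 FRET melting of a FAM/TAMRA-labelled AT-rich oligonucleotide, 400 nM working solution in 50 mM potassium, 50 mM cacodylate, pH 7.4. DNA was annealed at 85 °C for 6 min, then held at 25 °C for 5 h, and mixed 1:1 with sample. Fluorescence was read every 0.5 °C from 30 to 100 °C, with a 30 s hold per step. ΔTm is measured against the blank, in triplicate.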

Enterococcus faecalis [6] = assay: Antibacterial activity against vancomycin-resistant Enterococcus faecalis NCTC 12201 after 20 hrs by broth microdilution method; type: functional; details: NCTC 12201, 20 h
In short: (§3)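 Broth microdilution in Tryptic Soy Broth; growth read as OD600 after 20 h. MIC taken as the lowest drug concentration giving OD600 below 0.1. Run in triplicate.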

Enterococcus faecium = assay: Antibacterial activity against vancomycin-resistant Enterococcus faecium NCTC 12204 after 20 hrs by broth microdilution method; type: functional; details: NCTC 12204, 20 h; in short: as §3
Enterococcus faecalis [7] = assay: Antibacterial activity against vancomycin-sensitive Enterococcus faecalis NCTC 775 after 20 hrs by broth microdilution method; type: functional; details: NCTC 775, 20 h; in short: as §1
Staphylococcus aureus [8] = assay: Antibacterial activity against methicillin-resistant Staphylococcus aureus EMRSA-15 after 20 hrs by broth microdilution method; type: functional; details: EMRSA-15, 20 h; in short: as §3
Staphylococcus aureus [9] = assay: Antibacterial activity against methicillin-resistant Staphylococcus aureus MRSA252 after 20 hrs by broth microdilution method; type: functional; details: MRSA252, 20 h; in short: as §3
Staphylococcus aureus [10] = assay: Antibacterial activity against methicillin-sensitive Staphylococcus aureus ATCC 9144 after 20 hrs by broth microdilution method; type: functional; details: ATCC 9144, 20 h; in short: as §1
Acinetobacter baumannii [11] = assay: Antibacterial activity against Acinetobacter baumannii AYE after 20 hrs by broth microdilution method; type: functional; in short: as §1
Acinetobacter baumannii [12] = assay: Antibacterial activity against Acinetobacter baumannii AYE after 20 hrs in the presence of Pa-beta-N and magnesium ions by broth microdilution method; type: functional; in short: as §1
Acinetobacter baumannii [13] = assay: Antibacterial activity against Acinetobacter baumannii AYE after 20 hrs in the presence of PMBN by broth microdilution method; type: functional; in short: as §1
Acinetobacter baumannii [14] = assay: Antibacterial activity against Acinetobacter baumannii ATCC 17978 after 20 hrs by broth microdilution method; type: functional; details: ATCC 17978, 20 h; in short: as §1
Acinetobacter baumannii [15] = assay: Antibacterial activity against Acinetobacter baumannii ATCC 17978 after 20 hrs in the presence of Pa-beta-N and magnesium ions by broth microdilution method; type: functional; details: ATCC 17978, 20 h; in short: as §1
Acinetobacter baumannii [16] = assay: Antibacterial activity against Acinetobacter baumannii ATCC 17978 after 20 hrs in the presence of PMBN by broth microdilution method; type: functional; details: ATCC 17978, 20 h; in short: as §1
Klebsiella pneumoniae [17] = assay: Antibacterial activity against Klebsiella pneumoniae M6 after 20 hrs by broth microdilution method; type: functional; details: M6, 20 h; in short: as §1
Klebsiella pneumoniae [18] = assay: Antibacterial activity against Klebsiella pneumoniae M6 after 20 hrs in the presence of Pa-beta-N and magnesium ions by broth microdilution method; type: functional; details: M6, 20 h; in short: as §1
Klebsiella pneumoniae [19] = assay: Antibacterial activity against Klebsiella pneumoniae NCTC 13368 after 20 hrs in the presence of PMBN by broth microdilution method; type: functional; details: NCTC 13368, 20 h; in short: as §1
Pseudomonas aeruginosa [20] = assay: Antibacterial activity against Pseudomonas aeruginosa PAO1 after 20 hrs by broth microdilution method; type: functional; details: PAO1, 20 h; in short: as §1
Pseudomonas aeruginosa [21] = assay: Antibacterial activity against Pseudomonas aeruginosa PAO1 after 20 hrs in the presence of Pa-beta-N and magnesium ions by broth microdilution method; type: functional; details: PAO1, 20 h; in short: as §1
Pseudomonas aeruginosa [22] = assay: Antibacterial activity against Pseudomonas aeruginosa PAO1 after 20 hrs in the presence of PMBN by broth microdilution method; type: functional; details: PAO1, 20 h; in short: as §1
Pseudomonas aeruginosa [23] = assay: Antibacterial activity against Pseudomonas aeruginosa NCTC 13437 after 20 hrs by broth microdilution method; type: functional; details: NCTC 13437, 20 h; in short: as §1
Pseudomonas aeruginosa [24] = assay: Antibacterial activity against Pseudomonas aeruginosa NCTC 13437 after 20 hrs in the presence of Pa-beta-N and magnesium ions by broth microdilution method; type: functional; details: NCTC 13437, 20 h; in short: as §1
Pseudomonas aeruginosa [25] = assay: Antibacterial activity against Pseudomonas aeruginosa NCTC 13437 after 20 hrs in the presence of PMBN by broth microdilution method; type: functional; details: NCTC 13437, 20 h; in short: as §1
Enterococcus faecalis [26] = assay: Bactericidal activity against vancomycin-resistant Enterococcus faecalis NCTC 12201 assessed as time required to kill bacteria by >6 log10CFU/ml at 4 times MIC by Miles Misra dilution method; type: functional
In short: (§4)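 Flasks of TSB inoculated at ~10^6 cfu/mL, compound added at 4 × MIC, shaken at 200 rpm and 37 °C. Samples taken at 1, 2, 4, 6 and 24 h and plated by Miles Misra dilution for CFU/mL. Bactericidal means a loss of >3 log CFU/mL. Three independent repeats, error bars SD.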

Staphylococcus aureus [27] = assay: Bactericidal activity against methicillin-resistant Staphylococcus aureus EMRSA-15 assessed as time required to kill bacteria by >6 log10CFU/ml at 4 times MIC by Miles Misra dilution method; type: functional; in short: as §4
Enterococcus faecalis [28] = assay: Bactericidal activity against vancomycin-resistant Enterococcus faecalis NCTC 12201 at 4 times MIC after 10 hrs by Miles Misra dilution method; type: functional
Staphylococcus aureus [29] = assay: Bactericidal activity against methicillin-resistant Staphylococcus aureus EMRSA-15 at 4 times MIC after 10 hrs by Miles Misra dilution method; type: functional
[30] = Stabilization of FAM/TAMRA-labeled AT-rich DNA duplex (unknown origin) assessed as change in melting temperature at 5 uM by FRET-based assay; in short: as §2
Klebsiella pneumoniae [31] = assay: Ratio of MIC for Klebsiella pneumoniae M6 in absence of PMBN to MIC for Klebsiella pneumoniae M6 in presence of PMBN; type: functional
In short: (§5)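 Fold change: MIC without divided by MIC with 30 μg/mL PMBN. Both MICs were by TSB broth microdilution, with an OD600 <0.1 cutoff at 20 h.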

Klebsiella pneumoniae [32] = assay: Ratio of MIC for Klebsiella pneumoniae NCTC 13368 in absence of PMBN to MIC for Klebsiella pneumoniae NCTC 13368 in presence of PMBN; type: functional; in short: as §5
Pseudomonas aeruginosa [33] = assay: Ratio of MIC for Pseudomonas aeruginosa PAO1 in absence of PMBN to MIC for Pseudomonas aeruginosa PAO1 in presence of PMBN; type: functional; in short: as §5
Pseudomonas aeruginosa [34] = assay: Ratio of MIC for Pseudomonas aeruginosa NCTC 13437 in absence of PMBN to MIC for Pseudomonas aeruginosa NCTC 13437 in presence of PMBN; type: functional; in short: as §5
Acinetobacter baumannii [35] = assay: Ratio of MIC for Acinetobacter baumannii AYE in absence of PMBN to MIC for Acinetobacter baumannii AYE in presence of PMBN; type: functional; in short: as §5
Acinetobacter baumannii [36] = assay: Ratio of MIC for Acinetobacter baumannii ATCC 17978 in absence of PMBN to MIC for Acinetobacter baumannii ATCC 17978 in presence of PMBN; type: functional; in short: as §5
Klebsiella pneumoniae [37] = assay: Ratio of MIC for Klebsiella pneumoniae M6 in absence of Pa-beta-N to MIC for Klebsiella pneumoniae M6 in presence of Pa-beta-N; type: functional
In short: (§6)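 Both MICs were by TSB broth microdilution, with an OD600 <0.1 cutoff at 20 h.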

Klebsiella pneumoniae [38] = assay: Ratio of MIC for Klebsiella pneumoniae NCTC 13368 in absence of Pa-beta-N to MIC for Klebsiella pneumoniae NCTC 13368 in presence of Pa-beta-N; type: functional; in short: as §6
Pseudomonas aeruginosa [39] = assay: Ratio of MIC for Pseudomonas aeruginosa NCTC 13437 in absence of Pa-beta-N to MIC for Pseudomonas aeruginosa NCTC 13437 in presence of Pa-beta-N; type: functional; in short: as §6
Acinetobacter baumannii [40] = assay: Ratio of MIC for Acinetobacter baumannii AYE in absence of Pa-beta-N to MIC for Acinetobacter baumannii AYE in presence of Pa-beta-N; type: functional; in short: as §6
Acinetobacter baumannii [41] = assay: Ratio of MIC for Acinetobacter baumannii ATCC 17978 in absence of Pa-beta-N to MIC for Acinetobacter baumannii ATCC 17978 in presence of Pa-beta-N; type: functional; in short: as §6

Cc1nc2ccc(C(=O)Nc3cccc(-c4ccc(-n5c(C)nc6cc(C(=O)NCCCCN(C)C)ccc65)nc4)c3)cc2[nH]1
MIC (Klebsiella pneumoniae [1]): 32 µg/mL | MIC (Klebsiella pneumoniae [2]): > 32 µg/mL | MIC (Klebsiella pneumoniae [3]): 16 µg/mL | viability at 24 h, 25 µM [4]: > 98% | deltaTm [5]: 0.3 °C | MIC (Enterococcus faecalis [6]): 0.25 µg/mL (≈ 0.416 µM) | MIC (Enterococcus faecium): ≤ 0.125 µg/mL | MIC (Enterococcus faecalis [7]): 0.5 µg/mL (≈ 0.832 µM) | MIC (Staphylococcus aureus [8]): 1 µg/mL (≈ 1.66 µM) | MIC (Staphylococcus aureus [9]): 2 µg/mL (≈ 3.33 µM) | MIC (Staphylococcus aureus [10]): 0.5 µg/mL (≈ 0.832 µM) | MIC (Acinetobacter baumannii [11]): > 32 µg/mL | MIC (Acinetobacter baumannii [12]): 16 µg/mL | MIC (Acinetobacter baumannii [13]): 8 µg/mL | MIC (Acinetobacter baumannii [14]): > 32 µg/mL | MIC (Acinetobacter baumannii [15]): 8 µg/mL | MIC (Acinetobacter baumannii [16]): 8 µg/mL | MIC (Klebsiella pneumoniae [17]): > 32 µg/mL | MIC (Klebsiella pneumoniae [18]): 16 µg/mL | MIC (Klebsiella pneumoniae [19]): 32 µg/mL | MIC (Pseudomonas aeruginosa [20]): > 32 µg/mL | MIC (Pseudomonas aeruginosa [21]): > 32 µg/mL | MIC (Pseudomonas aeruginosa [22]): 16 µg/mL | MIC (Pseudomonas aeruginosa [23]): > 32 µg/mL | MIC (Pseudomonas aeruginosa [24]): > 32 µg/mL | MIC (Pseudomonas aeruginosa [25]): 16 µg/mL | Time (Enterococcus faecalis [26]): 2 h | Time (Staphylococcus aureus [27]): 2 h | Activity (Enterococcus faecalis [28]): inactive | Activity (Staphylococcus aureus [29]): inactive | deltaTm [30]: 0.6 °C | Ratio (Klebsiella pneumoniae [31]): 4 | Ratio (Klebsiella pneumoniae [32]): 4 | Ratio (Pseudomonas aeruginosa [33]): >16 | Ratio (Pseudomonas aeruginosa [34]): >16 | Ratio (Acinetobacter baumannii [35]): 2 | Ratio (Acinetobacter baumannii [36]): 2 | Ratio (Klebsiella pneumoniae [37]): >=4 | Ratio (Klebsiella pneumoniae [38]): 2 - 4 | Ratio (Pseudomonas aeruginosa [39]): 2 - 4 | Ratio (Acinetobacter baumannii [40]): 2 - 4 | Ratio (Acinetobacter baumannii [41]): 2 - 4
